According to ChEMBL document CHEMBL4251626, “4β-amidotriazole linked podophyllotoxin congeners: DNA topoisomerase-IIα inhibition and potential anticancer agents for prostate cancer” (Eur J Med Chem, 2018):

Tests used:
[1] = test system: HeLa; experiment: Antiproliferative activity against human HeLa cells after 48 hrs by MTT assay; type: functional, cell-based
Outline: (§1)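 Cells in DMEM/10% FBS pre-incubated 24 h at 37 °C, then compound-treated 48 h (10 mM DMSO stock diluted in medium). MTT (10 µL of 5 mg/mL) added for 4 h; formazan dissolved in DMSO, absorbance read at 570 nm. IC50 = 50% inhibitory concentration, mean of three individual experiments.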

[2] = test system: MCF7; experiment: Antiproliferative activity against human MCF7 cells after 48 hrs by MTT assay; type: functional, cell-based; conditions: MCF7, 48 h; outline: as §1
[3] = test system: DU-145; experiment: Antiproliferative activity against human DU145 cells after 48 hrs by MTT assay; type: functional, cell-based; conditions: DU-145, 48 h; outline: as §1
[4] = test system: A549; experiment: Antiproliferative activity against human A549 cells after 48 hrs by MTT assay; type: functional, cell-based; conditions: A549, 48 h; outline: as §1
[5] = test system: HepG2; experiment: Antiproliferative activity against human HepG2 cells after 48 hrs by MTT assay; type: functional, cell-based; conditions: HepG2, 48 h; outline: as §1
[6] = test system: HT-29; experiment: Antiproliferative activity against human HT-29 cells after 48 hrs by MTT assay; type: functional, cell-based; conditions: HT-29, 48 h; outline: as §1
[7] = test system: NIH3T3; experiment: Antiproliferative activity against mouse NIH/3T3 cells after 48 hrs by MTT assay; type: cell-based; conditions: NIH3T3, 48 h; outline: as §1

| Compound | IC50 [1] | IC50 [2] | IC50 [3] | IC50 [4] | IC50 [5] | IC50 [6] | IC50 [7] |
| --- | --- | --- | --- | --- | --- | --- | --- |
| COc1cc([C@@H]2c3cc4c(cc3C(NC(=O)c3cn(Cc5ccc(Cl)cc5)nn3)[C@H]3COC(=O)[C@H]23)OCO4)cc(OC)c1OC (single isomer, unassigned) | 3.57 µM | 5.3 µM | 2.37 µM | 8.06 µM | 3.54 µM | 23.7 µM | 81.3 µM |
| COc1ccc(Cn2cc(C(=O)NC3c4cc5c(cc4[C@@H](c4cc(OC)c(OC)c(OC)c4)[C@H]4C(=O)OC[C@H]34)OCO5)nn2)cc1 (single isomer, unassigned) | 3.46 µM | 3.32 µM | 1.76 µM | 5.82 µM | 1.96 µM | 17.5 µM | 67 µM |
| COc1cc([C@@H]2c3cc4c(cc3C(NC(=O)c3cn(-c5ccccc5)nn3)[C@H]3COC(=O)[C@H]23)OCO4)cc(OC)c1OC (single isomer, unassigned) | 2.47 µM | 1.45 µM | 1.31 µM | 1.82 µM | 1.94 µM | 5.37 µM | 53.9 µM |
| COc1cc([C@@H]2c3cc4c(cc3C(NC(=O)c3cn(Cc5ccccc5)nn3)[C@H]3COC(=O)[C@H]23)OCO4)cc(OC)c1OC (single isomer, unassigned) | 18.8 µM | 13.7 µM | 17.1 µM | 13.3 µM | 13.1 µM | 19.1 µM | 67 µM |
| COc1cc([C@@H]2c3cc4c(cc3C(NC(=O)c3cn(Cc5cccc(Oc6ccccc6)c5)nn3)[C@H]3COC(=O)[C@H]23)OCO4)cc(OC)c1OC (single isomer, unassigned) | 22.7 µM | 4.4 µM | 5.68 µM | 8.65 µM | 6.6 µM | 40.5 µM | 88.4 µM |
| COc1cc(OC)cc(-n2cc(C(=O)NC3c4cc5c(cc4[C@@H](c4cc(OC)c(OC)c(OC)c4)[C@H]4C(=O)OC[C@H]34)OCO5)nn2)c1 (single isomer, unassigned) | 17 µM | 8.66 µM | 11.7 µM | 17.7 µM | 13.8 µM | 19.6 µM | 77 µM |
| COc1cc(Cn2cc(C(=O)NC3c4cc5c(cc4[C@@H](c4cc(OC)c(OC)c(OC)c4)[C@H]4C(=O)OC[C@H]34)OCO5)nn2)cc(OC)c1OC (single isomer, unassigned) | 10.2 µM | 7.34 µM | 8.54 µM | 14.7 µM | 0.957 µM | 8.54 µM | 62 µM |
| COc1cccc(Cn2cc(C(=O)NC3c4cc5c(cc4[C@@H](c4cc(OC)c(OC)c(OC)c4)[C@H]4C(=O)OC[C@H]34)OCO5)nn2)c1 (single isomer, unassigned) | 22.6 µM | 7.71 µM | 12.4 µM | 21.3 µM | 9.88 µM | 31.3 µM | 74.1 µM |
| COc1cc([C@@H]2c3cc4c(cc3C(NC(=O)c3cn(Cc5ccc(F)cc5)nn3)[C@H]3COC(=O)[C@H]23)OCO4)cc(OC)c1OC (single isomer, unassigned) | 29 µM | 19.1 µM | 22.8 µM | 75.7 µM | 34.1 µM | 78.3 µM | 91.1 µM |
| COc1cc([C@@H]2c3cc4c(cc3C(NC(=O)c3cn(-c5ccc(F)cc5)nn3)[C@H]3COC(=O)[C@H]23)OCO4)cc(OC)c1OC (single isomer, unassigned) | 78.6 µM | 6.7 µM | 9.44 µM | 14.1 µM | 10.9 µM | 13.8 µM | 98.1 µM |
| COc1cc([C@@H]2c3cc4c(cc3C(NC(=O)c3cn(Cc5ccc6c(c5)OCO6)nn3)[C@H]3COC(=O)[C@H]23)OCO4)cc(OC)c1OC (single isomer, unassigned) | 32.9 µM | 34.5 µM | 27.7 µM | 34.5 µM | 26.6 µM | 36.4 µM | 69.5 µM |
| COc1cc(Cn2cc(C(=O)NC3c4cc5c(cc4[C@@H](c4cc(OC)c(OC)c(OC)c4)[C@H]4C(=O)OC[C@H]34)OCO5)nn2)cc(OC)c1 (single isomer, unassigned) | 25.8 µM | 13.9 µM | 14.6 µM | 32.4 µM | 14.2 µM | 27.4 µM | 81.3 µM |
| COc1ccc(Cn2cc(C(=O)NC3c4cc5c(cc4[C@@H](c4cc(OC)c(OC)c(OC)c4)[C@H]4C(=O)OC[C@H]34)OCO5)nn2)cc1OC (single isomer, unassigned) | 12.4 µM | 12.2 µM | 13.5 µM | 19.6 µM | 12.7 µM | 13.5 µM | 83.8 µM |
| COc1cc([C@@H]2c3cc4c(cc3C(NC(=O)c3cn(-c5ccc6c(c5)OCO6)nn3)[C@H]3COC(=O)[C@H]23)OCO4)cc(OC)c1OC (single isomer, unassigned) | 47.7 µM | 7.61 µM | 8.92 µM | 0.974 µM | 9.94 µM | 17.9 µM | 67.2 µM |
| COc1cc([C@@H]2c3cc4c(cc3C(NC(=O)c3cn(-c5cc(OC)c(OC)c(OC)c5)nn3)[C@H]3COC(=O)[C@H]23)OCO4)cc(OC)c1OC (single isomer, unassigned) | 10.2 µM | 7.34 µM | 8.54 µM | 14.7 µM | 0.957 µM | 8.54 µM | 79.6 µM |
| COc1cc([C@@H]2c3cc4c(cc3C(NC(=O)c3cn(Cc5ccc(C(F)(F)F)cc5)nn3)[C@H]3COC(=O)[C@H]23)OCO4)cc(OC)c1OC (single isomer, unassigned) | 26.6 µM | 21.9 µM | 32.9 µM | 27.8 µM | 20.4 µM | 66.4 µM | 75.5 µM |
| COc1ccc(-n2cc(C(=O)NC3c4cc5c(cc4[C@@H](c4cc(OC)c(OC)c(OC)c4)[C@H]4C(=O)OC[C@H]34)OCO5)nn2)cc1OC (single isomer, unassigned) | 18.6 µM | 8.04 µM | 14.5 µM | 12.2 µM | 11.7 µM | 15.1 µM | 66.2 µM |
| COc1cc([C@@H]2c3cc4c(cc3[C@H](O)[C@H]3COC(=O)[C@H]23)OCO4)cc(OC)c1OC [PODOFILOX] | 3.45 µM | 3.06 µM | 4.15 µM | 4.6 µM | 6.63 µM | 4.78 µM |  |
